In ChEMBL document CHEMBL3124801, “Structure-based optimization of tyrosine kinase inhibitor CLM3. Design, synthesis, functional evaluation, and molecular modeling studies” (J Med Chem, 2014):

What was measured:
HUVEC = assay: Antiproliferative activity against HUVEC after 72 hrs by cell counter; settings: Homo sapiens
TT [1] = assay: Antiproliferative activity against human TT cells after 72 hrs by cell counter
[2] = Antiproliferative activity against HNDF after 72 hrs by cell counter; settings: Homo sapiens
[3] = molecular target: Proto-oncogene tyrosine-protein kinase receptor Ret (Homo sapiens) (UniProt P07949); assay: Inhibition of recombinant human RET at 100 uM incubated for 5 mins with substrate prior to protein addition by fluorescence assay relative to control
Proto-oncogene tyrosine-protein kinase receptor Ret (Homo sapiens), sequence (P07949 whole entry): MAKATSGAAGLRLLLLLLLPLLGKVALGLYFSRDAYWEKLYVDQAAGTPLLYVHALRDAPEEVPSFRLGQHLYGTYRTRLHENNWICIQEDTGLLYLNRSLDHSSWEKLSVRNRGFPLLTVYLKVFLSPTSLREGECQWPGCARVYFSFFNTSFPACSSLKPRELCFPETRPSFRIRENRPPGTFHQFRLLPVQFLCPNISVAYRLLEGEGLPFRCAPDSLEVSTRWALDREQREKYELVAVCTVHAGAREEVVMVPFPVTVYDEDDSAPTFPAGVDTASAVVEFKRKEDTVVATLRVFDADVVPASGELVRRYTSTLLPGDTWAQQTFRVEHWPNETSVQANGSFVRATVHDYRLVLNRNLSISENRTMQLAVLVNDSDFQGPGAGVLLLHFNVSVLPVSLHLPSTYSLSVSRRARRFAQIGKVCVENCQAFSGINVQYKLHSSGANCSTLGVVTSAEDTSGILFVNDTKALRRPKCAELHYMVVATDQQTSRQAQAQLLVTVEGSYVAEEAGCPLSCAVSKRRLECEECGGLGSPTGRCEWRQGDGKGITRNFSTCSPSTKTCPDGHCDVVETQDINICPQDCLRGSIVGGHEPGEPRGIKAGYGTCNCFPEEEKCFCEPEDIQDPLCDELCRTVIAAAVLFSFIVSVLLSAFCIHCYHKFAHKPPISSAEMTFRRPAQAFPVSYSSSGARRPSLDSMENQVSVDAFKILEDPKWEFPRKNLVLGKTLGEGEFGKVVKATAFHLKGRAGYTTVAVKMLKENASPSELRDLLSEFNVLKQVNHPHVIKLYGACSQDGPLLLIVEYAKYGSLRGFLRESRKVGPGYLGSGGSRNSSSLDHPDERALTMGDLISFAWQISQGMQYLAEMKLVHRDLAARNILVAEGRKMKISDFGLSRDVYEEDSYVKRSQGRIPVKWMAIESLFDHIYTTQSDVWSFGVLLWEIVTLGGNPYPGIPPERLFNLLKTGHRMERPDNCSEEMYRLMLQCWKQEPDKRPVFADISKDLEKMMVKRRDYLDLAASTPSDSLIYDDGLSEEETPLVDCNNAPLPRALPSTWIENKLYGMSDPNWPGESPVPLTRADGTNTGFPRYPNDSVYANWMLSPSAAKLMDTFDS
Summary of the method: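 Human recombinant RET was assayed with Omnia Tyr peptide 7 substrate at 30 °C, from 1 mM ATP and 1 mM DTT stocks, with DMSO ≤1% final. Mix plus inhibitor was preincubated 5 min before kinase was added to start the reaction. Fluorescence (ex 360/em 485 nm) was followed over time, and activity was taken from a linear fit of intensity versus time. Compounds were screened at 100 μM.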

TT [4] = assay: Antiproliferative activity against human TT cells
[5] = Antiproliferative activity against HMVEC-d cells after 72 hrs; settings: Homo sapiens
8305C = assay: cells; settings: Homo sapiens, 72 h

In the case of `O=C(Nc1cccc(CNc2ncnc3c2cnn3CCc2ccccc2)c1)c1ccc(Br)cc1`, the IC50 (HUVEC) is reported as 9.83 µM and the IC50 (TT [1]) is reported as 13.5 µM.
Work on `O=C(Nc1cccc(CNc2ncnc3c2cnn3CCc2ccccc2)c1)c1ccc([N+](=O)[O-])cc1` yielded an IC50 [2] of 22 µM, an IC50 (HUVEC) of 16.6 µM and an IC50 (TT [1]) of 6.13 µM.
`O=C(Nc1cccc(CNc2ncnc3c2cnn3CCc2ccccc2)c1)c1ccc(F)cc1` showed an IC50 (HUVEC) of 15.9 µM and an IC50 (TT [1]) of 13.6 µM.
Work on `COc1ccc(S(=O)(=O)Nc2cccc(CNc3ncnc4c3cnn4CCc3ccccc3)c2)cc1OC` yielded an inhibition [3] of 8%.
For `O=C(Nc1ccccc1)Nc1cccc(CNc2ncnc3c2cnn3CCc2ccccc2)c1`, the IC50 (HUVEC) was 13.4 µM and the IC50 (TT [1]) was 8.42 µM.
Compound `O=S(=O)(Cc1ccccc1)Nc1cccc(CNc2ncnc3c2cnn3CCc2ccccc2)c1` has an IC50 [2] of 23.6 µM, an IC50 (HUVEC) of 50.7 µM and an IC50 (TT [1]) of 5.97 µM.
`O=C(Nc1ccc([N+](=O)[O-])cc1)Nc1cccc(CNc2ncnc3c2cnn3CCc2ccccc2)c1` gave an inhibition [3] of 37%.
Work on `C[C@@H](Nc1ncnc2c1cnn2CCc1ccccc1)c1ccccc1` yielded an inhibition [3] of 48%, an IC50 (TT [4]) of 26.9 µM and an IC50 [5] of 0.0004 µM. It also gave an IC50 (8305C) of 9.2 µM.
In the case of `O=C(Nc1cccc(CNc2ncnc3c2cnn3CCc2ccccc2)c1)c1ccccc1`, the IC50 (HUVEC) is reported as 15.3 µM and the IC50 (TT [1]) is reported as 13.8 µM.
Compound `O=C(Nc1ccc(Br)cc1)Nc1cccc(CNc2ncnc3c2cnn3CCc2ccccc2)c1` has an IC50 (HUVEC) of 18.6 µM and an IC50 (TT [1]) of 9.86 µM.
For `O=[N+]([O-])c1ccc(S(=O)(=O)Nc2cccc(CNc3ncnc4c3cnn4CCc3ccccc3)c2)cc1`, the inhibition [3] was 57%.
Work on `O=S(=O)(Nc1cccc(CNc2ncnc3c2cnn3CCc2ccccc2)c1)c1ccccc1` yielded an IC50 (HUVEC) of 22.6 µM and an IC50 (TT [1]) of 8.08 µM.
